Source: ChEMBL document CHEMBL1148762, “Lysosome and HER3 (ErbB3) selective anticancer agent kahalalide F: semisynthetic modifications and antifungal lead-exploration studies” (J Med Chem, 2007)
≈ marks a conversion by molar mass, not a printed value.

Experiments:
Fusarium proliferatum [1] = assay: Antimicrobial activity against Fusarium proliferatum at 30 uM after 48 hrs by microtiter assay; format: functional
Summary of the method: (§1)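 96-well microdilution broth assay with conidia (3 × 10^5 conidia/mL, harvested from 7-day PDA cultures and filtered) against F. oxysporum, F. proliferatum and F. solani at 0.3, 3 and 30 µM. Plates were held at 24 ± 1 °C under a 12 h photoperiod. Growth was read at 620 nm at 24, 48 and 72 h and reported as percent inhibition from mean absorbance with standard error.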

Fusarium oxysporum [2] = assay: Antimicrobial activity against Fusarium oxysporum at 3 uM after 48 hrs by microtiter assay; format: functional; summary of the method: as §1
Fusarium solani [3] = assay: Antimicrobial activity against Fusarium solani at 0.3 uM after 48 hrs by microtiter assay; format: functional; summary of the method: as §1
Hs-578T = assay: Cytotoxicity against human HS578T cells; format: functional
Summary of the method: (§2)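 NCI Developmental Therapeutics Program cell panel. GI50 is the concentration that reduces growth of treated cells to half that of untreated controls. TGI is the concentration that completely halts growth.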

Aspergillus fumigatus = assay: Antimicrobial activity against Aspergillus fumigatus ATCC 90906; format: functional, organism-based
Fusarium oxysporum [4] = assay: Antimicrobial activity against Fusarium oxysporum at 30 uM after 72 hrs by microtiter assay; format: functional; summary of the method: as §1
Fusarium oxysporum [5] = assay: Antimicrobial activity against Fusarium oxysporum at 30 uM after 48 hrs by microtiter assay; format: functional; summary of the method: as §1
NCI-H322M = assay: Cytotoxicity against human NCI-H322M cells; format: functional; summary of the method: as §2
Fusarium oxysporum [6] = assay: Antimicrobial activity against Fusarium oxysporum at 0.3 uM after 72 hrs by microtiter assay; format: functional; summary of the method: as §1
COLO 205 = assay: Cytotoxicity against human COLO205 cells; format: functional; summary of the method: as §2
[7] = system: Mycobacterium tuberculosis; assay: Antibacterial activity against Mycobacterium tuberculosis H37Rv at 16 ug/mL by micro plate alamar blue assay; format: functional
Summary of the method: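 M. tuberculosis H37Rv ATCC 27294 grown in BACTEC 12B medium; microplate Alamar blue assay (MABA). Primary screen at a single concentration of 16 µg/mL, read as percent inhibition.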

Fusarium oxysporum [8] = assay: Antimicrobial activity against Fusarium oxysporum at 3 uM after 72 hrs by microtiter assay; format: functional; summary of the method: as §1
A549 = assay: Cytotoxicity against human A549 cells; format: functional; summary of the method: as §2
Candida albicans = assay: Antimicrobial activity against Candida albicans ATCC 90028; format: functional, organism-based
[9] = system: Mycobacterium intracellulare; assay: Antimicrobial activity against Mycobacterium intracellular ATCC 23068; format: functional, organism-based
Fusarium solani [10] = assay: Antimicrobial activity against Fusarium solani at 0.3 uM after 72 hrs by microtiter assay; format: functional; summary of the method: as §1
Fusarium solani [11] = assay: Antimicrobial activity against Fusarium solani at 3 uM after 72 hrs by microtiter assay; format: functional; summary of the method: as §1
[12] = system: Mycobacterium tuberculosis; assay: Antibacterial activity against Mycobacterium tuberculosis H37Rv by micro plate alamar blue assay; format: functional
Fusarium solani [13] = assay: Antimicrobial activity against Fusarium solani at 30 uM after 48 hrs by microtiter assay; format: functional; summary of the method: as §1
ACHN = assay: Cytotoxicity against human ACHN cells; format: functional; summary of the method: as §2
HCT-15 = assay: Cytotoxicity against human HCT15 cells; format: functional; summary of the method: as §2
Fusarium solani [14] = assay: Antimicrobial activity against Fusarium solani at 30 uM after 72 hrs by microtiter assay; format: functional; summary of the method: as §1
SK-OV-3 = assay: Cytotoxicity against human SK-OV3 cells; format: functional; summary of the method: as §2
Fusarium proliferatum [15] = assay: Antimicrobial activity against Fusarium proliferatum at 3 uM after 48 hrs by microtiter assay; format: functional; summary of the method: as §1
Fusarium solani [16] = assay: Antimicrobial activity against Fusarium solani at 3 uM after 48 hrs by microtiter assay; format: functional; summary of the method: as §1
PC-3 = assay: Cytotoxicity against human PC3 cells; format: functional; summary of the method: as §2
Cryptococcus neoformans = assay: Antimicrobial activity against Cryptococcus neoformans ATCC 90113; format: functional, organism-based
Leishmania donovani = assay: Antiparasitic activity against Leishmania donovani; format: functional, organism-based
RPMI-8226 = assay: Cytotoxicity against human RPMI8226 cells; format: functional; summary of the method: as §2
T47D = assay: Cytotoxicity against human T47D cells; format: functional; summary of the method: as §2
Fusarium proliferatum [17] = assay: Antimicrobial activity against Fusarium proliferatum at 3 uM after 72 hrs by microtiter assay; format: functional; summary of the method: as §1
DU-145 = assay: Cytotoxicity against human DU145 cells; format: functional; summary of the method: as §2
KM12 = assay: Cytotoxicity against human KM12 cells; format: functional; summary of the method: as §2
HCC 2998 = assay: Cytotoxicity against human HCC2998 cells; format: functional; summary of the method: as §2
Fusarium proliferatum [18] = assay: Antimicrobial activity against Fusarium proliferatum at 0.3 uM after 72 hrs by microtiter assay; format: functional; summary of the method: as §1
Fusarium proliferatum [19] = assay: Antimicrobial activity against Fusarium proliferatum at 30 uM after 72 hrs by microtiter assay; format: functional; summary of the method: as §1
UACC-257 = assay: Cytotoxicity against human UACC257 cells; format: functional; summary of the method: as §2
Fusarium proliferatum [20] = assay: Antimicrobial activity against Fusarium proliferatum at 0.3 uM after 48 hrs by microtiter assay; format: functional; summary of the method: as §1
SNB-75 = assay: Cytotoxicity against human SNB75 cells; format: functional; summary of the method: as §2
Fusarium oxysporum [21] = assay: Antimicrobial activity against Fusarium oxysporum at 0.3 uM after 48 hrs by microtiter assay; format: functional; summary of the method: as §1
HT-29 = assay: Cytotoxicity against human HT29 cells; format: functional; summary of the method: as §2

C/C=C1\NC(=O)[C@H](Cc2ccccc2)NC(=O)[C@@H](C(C)C)NC(=O)[C@@H]([C@@H](C)CC)NC(=O)[C@H](NC(=O)[C@H](NC(=O)[C@H](CCCNCc2cccs2)NC(=O)[C@H]2CCCN2C(=O)[C@H](NC(=O)[C@@H](NC(=O)[C@@H](NC(=O)[C@H](NC(=O)CCCC(C)C)C(C)C)[C@@H](C)O)C(C)C)C(C)C)[C@@H](C)CC)[C@@H](C)OC(=O)[C@H](C(C)C)NC1=O
inhibition at 30 µM (Fusarium proliferatum [1]): 98.7% | inhibition at 3 µM (Fusarium oxysporum [2]): 13.7% | inhibition at 0.3 µM (Fusarium solani [3]): 0% | GI50 (Hs-578T): 427 nM | TGI (Hs-578T): 2130 nM | MFC (Aspergillus fumigatus): 20 µM (≈ 31.5 µg/mL) | MIC (Aspergillus fumigatus): 10 µM (≈ 15.7 µg/mL) | inhibition at 30 µM (Fusarium oxysporum [4]): 99.2% | inhibition at 30 µM (Fusarium oxysporum [5]): 98.8% | GI50 (NCI-H322M): 167 nM | TGI (NCI-H322M): 304 nM | inhibition at 0.3 µM (Fusarium oxysporum [6]): 0% | GI50 (COLO 205): 243 nM | inhibition at 16 µg/mL [7]: 92% | inhibition at 3 µM (Fusarium oxysporum [8]): 0% | GI50 (A549): 166 nM | MFC (Candida albicans): 20 µM (≈ 31.5 µg/mL) | MIC (Candida albicans): 10 µM (≈ 15.7 µg/mL) | MBC [9]: > 20 µM | MIC [9]: > 20 µM | inhibition at 0.3 µM (Fusarium solani [10]): 0% | inhibition at 3 µM (Fusarium solani [11]): 32.9% | MIC [12]: 15.5 µg/mL (≈ 9.85 µM) | inhibition at 30 µM (Fusarium solani [13]): 99% | GI50 (ACHN): 1320 nM | TGI (ACHN): 2370 nM | GI50 (HCT-15): 416 nM | TGI (HCT-15): 1360 nM | inhibition at 30 µM (Fusarium solani [14]): 99.3% | GI50 (SK-OV-3): 223 nM | TGI (SK-OV-3): 485 nM | inhibition at 3 µM (Fusarium proliferatum [15]): 4.8% | inhibition at 3 µM (Fusarium solani [16]): 47% | GI50 (PC-3): 228 nM | TGI (PC-3): 665 nM | MFC (Cryptococcus neoformans): 10 µM (≈ 15.7 µg/mL) | MIC (Cryptococcus neoformans): 5 µM (≈ 7.87 µg/mL) | IC90 (Leishmania donovani): 34 µg/mL (≈ 21.6 µM) | GI50 (RPMI-8226): 1270 nM | TGI (RPMI-8226): 2760 nM | GI50 (T47D): 191 nM | TGI (T47D): 394 nM | inhibition at 3 µM (Fusarium proliferatum [17]): 0% | GI50 (DU-145): 144 nM | TGI (DU-145): 292 nM | GI50 (KM12): 1010 nM | TGI (KM12): 2190 nM | GI50 (HCC 2998): 255 nM | TGI (HCC 2998): 971 nM | inhibition at 0.3 µM (Fusarium proliferatum [18]): 0% | inhibition at 30 µM (Fusarium proliferatum [19]): 99% | GI50 (UACC-257): 1440 nM | TGI (UACC-257): 2820 nM | inhibition at 0.3 µM (Fusarium proliferatum [20]): 0% | GI50 (SNB-75): 1010 nM | TGI (SNB-75): 2190 nM | inhibition at 0.3 µM (Fusarium oxysporum [21]): 0% | GI50 (HT-29): 187 nM

C/C=C1\NC(=O)[C@H](Cc2ccccc2)NC(=O)[C@@H](C(C)C)NC(=O)[C@@H]([C@@H](C)CC)NC(=O)[C@H](NC(=O)[C@H](NC(=O)[C@H](CCCNCc2ccc(F)cc2)NC(=O)[C@H]2CCCN2C(=O)[C@H](NC(=O)[C@@H](NC(=O)[C@@H](NC(=O)[C@H](NC(=O)CCCC(C)C)C(C)C)[C@@H](C)O)C(C)C)C(C)C)[C@@H](C)CC)[C@@H](C)OC(=O)[C@H](C(C)C)NC1=O
inhibition at 30 µM (Fusarium proliferatum [1]): 97.5% | inhibition at 3 µM (Fusarium oxysporum [2]): 0% | inhibition at 0.3 µM (Fusarium solani [3]): 0% | GI50 (Hs-578T): 212 nM | TGI (Hs-578T): 695 nM | MFC (Aspergillus fumigatus): > 20 µM | MIC (Aspergillus fumigatus): > 20 µM | inhibition at 30 µM (Fusarium oxysporum [4]): 94.3% | inhibition at 30 µM (Fusarium oxysporum [5]): 96.6% | GI50 (NCI-H322M): 203 nM | TGI (NCI-H322M): 429 nM | inhibition at 0.3 µM (Fusarium oxysporum [6]): 0% | GI50 (COLO 205): 156 nM | TGI (COLO 205): 315 nM | inhibition at 16 µg/mL [7]: 77% | inhibition at 3 µM (Fusarium oxysporum [8]): 0% | GI50 (A549): 161 nM | TGI (A549): 340 nM | MFC (Candida albicans): > 20 µM | MIC (Candida albicans): > 20 µM | MBC [9]: > 20 µM | MIC [9]: > 20 µM | inhibition at 0.3 µM (Fusarium solani [10]): 0% | inhibition at 3 µM (Fusarium solani [11]): 0% | inhibition at 30 µM (Fusarium solani [13]): 97.3% | GI50 (ACHN): 1080 nM | TGI (ACHN): 2060 nM | GI50 (HCT-15): 151 nM | TGI (HCT-15): 289 nM | inhibition at 30 µM (Fusarium solani [14]): 97.3% | GI50 (SK-OV-3): 183 nM | TGI (SK-OV-3): 387 nM | inhibition at 3 µM (Fusarium proliferatum [15]): 0% | inhibition at 3 µM (Fusarium solani [16]): 16.5% | GI50 (PC-3): 142 nM | TGI (PC-3): 287 nM | MFC (Cryptococcus neoformans): 10 µM (≈ 15.9 µg/mL) | MIC (Cryptococcus neoformans): 10 µM (≈ 15.9 µg/mL) | GI50 (RPMI-8226): 475 nM | TGI (RPMI-8226): 1780 nM | GI50 (T47D): 161 nM | TGI (T47D): 333 nM | inhibition at 3 µM (Fusarium proliferatum [17]): 0% | GI50 (DU-145): 112 nM | TGI (DU-145): 230 nM | GI50 (KM12): 179 nM | TGI (KM12): 379 nM | GI50 (HCC 2998): 201 nM | TGI (HCC 2998): 517 nM | inhibition at 0.3 µM (Fusarium proliferatum [18]): 0% | inhibition at 30 µM (Fusarium proliferatum [19]): 96.1% | inhibition at 0.3 µM (Fusarium proliferatum [20]): 0% | GI50 (SNB-75): 265 nM | TGI (SNB-75): 655 nM | inhibition at 0.3 µM (Fusarium oxysporum [21]): 0% | GI50 (HT-29): 151 nM | TGI (HT-29): 288 nM
